# Assay results collected from several papers.
# Protocols differ between the studies behind these lines.
# Read-out: cell growth or viability
SMILES,cell line,assay,setting,IC50
COc1cc(OC)c2c(=O)cc(-c3ccc(N(C)C)cc3)oc2c1-c1c(OC)cc(OC)c2c(=O)cc(-c3ccc(N(C)C)cc3)oc12,HS27,MTT,24 h,> 200 µM
c1cnc2c(c1)ccc1cccnc12,BEL-7404,MTT,48 h,> 50 µM
COC(=O)CN=c1scc(-c2ccccc2)n1-c1ccc(C)cc1,SiHa,MTT,72 h,6.17 µM
COc1cccc2c1C(=O)c1c(O)c3c(c(O)c1C2=O)C[C@@](O)(C(=O)CO)C[C@@H]3O[C@H]1C[C@H](N)[C@H](O)[C@H](C)O1,LLC-PK11,neutral red,48 h,< 0.55 mg/L
COC(=O)CN=c1scc(-c2ccccc2)n1-c1ccc(OC)cc1,SiHa,MTT,72 h,2.32 µM
COc1ccc([C@H]2OC[C@H](Cc3ccc(C(C)(C)C)cc3)[C@@H]2CO)cc1OC,rat VSMC,resazurin,48 h,5 µM
Clc1ccc(-c2nc3ccccc3n2Cc2ccccc2)cc1Cl,MDA-MB-231,MTT,,52.5 µM
CCCCC[C@H](O)CC(=O)CCc1ccc(O)c(OC)c1,MRC5,SRB,,303 µM
c1ccc(-c2ccccn2)nc1,BEL-7404,MTT,48 h,> 50 µM
COc1cc(C)c(-c2c(C)cc(OC)c3c(=O)cc(-c4ccccc4)oc23)c2oc(-c3ccccc3)cc(=O)c12,HS27,MTT,24 h,> 200 µM
COc1c2ccoc2c(OCC=C(C)C)c2oc(=O)ccc12,MRC5,MTT,72 h,> 100 µM
Nc1nc(Nc2ccc3c(c2)CC[C@@H](N2CCCC2)CC3)nn1-c1cc2c(nn1)-c1ccccc1CCC2,CMK,trypan blue,72 h,2.24 µM
COc1ccc(C[C@H]2CO[C@H](c3ccc(OC)c(OC)c3)[C@H]2COC(=O)CC(C)C)cc1OC,rat VSMC,resazurin,48 h,31 µM
COC(=O)CN=c1scc(-c2ccccc2)n1-c1ccccc1OC,SiHa,MTT,72 h,4.2 µM
Cc1ccc2nc(-c3ccco3)[nH]c2c1,MDA-MB-231,MTT,48 h,> 100 µM
COc1cc(C)c(-c2c(C)cc(OC)c3c(=O)cc(-c4ccc(N(C)C)cc4)oc23)c2oc(-c3ccc(N(C)C)cc3)cc(=O)c12,HS27,MTT,,180 µM
CC(=O)c1cccc(N=Nc2c(C(=O)O)cc(O)c(O)c2O)c1,A-375,MTT,,11.9 µM
COc1cc(C)c(-c2c(C)cc(OC)c3c(=O)cc(-c4ccccc4Br)oc23)c2oc(-c3ccccc3Br)cc(=O)c12,HS27,MTT,24 h,> 200 µM
O=C(Nc1ccc2[nH]nc(-c3ccncc3)c2c1)[C@@H]1CCN(CC(=O)N2CCN(c3ccc(-c4ncccn4)cc3)CC2)C1,A-375,resazurin,96 h,0.037 µM
CC(=O)O[C@H]1C(=O)[C@@]2(C)[C@H]([C@H](OC(=O)c3ccccc3)[C@]3(O)C[C@H](OC(=O)[C@H](O)[C@@H](NC(=O)c4ccccc4)c4ccccc4)C(C)=C1C3(C)C)[C@]1(OC(C)=O)CO[C@@H]1C[C@@H]2O,MDA-MB-231,MTT,,1.38 µM
COc1cc(OC)c2c(=O)cc(-c3cccc(Br)c3)oc2c1,HS27,MTT,24 h,128 µM
CCOc1cc(OCC)cc(C(=O)O[C@@H]2CN3Cc4c(cc5c(c4OC)OCO5)[C@@]24C=C[C@H](OC)C[C@@H]34)c1,MRC5,WST-1,,> 10 µM
Cc1ccc2nc(-c3cccc([N+](=O)[O-])c3)[nH]c2c1,MDA-MB-231,MTT,48 h,> 100 µM
COc1cc(OC)c2c(=O)cc(-c3ccc(C(F)(F)F)cc3)oc2c1-c1c(OC)cc(OC)c2c(=O)cc(-c3ccc(C(F)(F)F)cc3)oc12,HS27,MTT,24 h,> 200 µM
CCOc1cc(-c2nc3ccc(C)cc3[nH]2)ccc1O,MDA-MB-231,MTT,48 h,> 100 µM
Cc1ccc2c(Br)cc(Br)c(O)c2n1,BEL-7404,MTT,48 h,> 150 µM
CC(=O)c1ccc(/N=N/c2cc(/C=C/C(=O)O)ccc2O)cc1,A-375,MTT,,> 50 µM
COc1cc(C)c(-c2c(C)cc(OC)c3c(=O)cc(-c4ccc(Br)cc4)oc23)c2oc(-c3ccc(Br)cc3)cc(=O)c12,HS27,MTT,24 h,> 200 µM
C=CCn1c(-c2ccc([N+](=O)[O-])cc2)nc2ccc(C)cc21,MDA-MB-231,MTT,,> 100 µM
Oc1c(I)cc(I)c2cccnc12,BEL-7404,MTT,48 h,> 100 µM
Cc1ccc2nc(-c3ccc([N+](=O)[O-])cc3)[nH]c2c1,MDA-MB-231,MTT,48 h,17.6 µM
COC(=O)CN=c1scc(-c2ccccc2)n1-c1ccccc1[N+](=O)[O-],Panc 04.03,MTT,72 h,22.1 µM
c1ccc2c(-c3nc4ccccc4[nH]3)c3ccccc3cc2c1,MDA-MB-231,MTT,48 h,8.4 µM
O=C(O)/C=C/c1ccc(O)cc1,A-375,MTT,,> 50 µM
COc1cc(C)cc2oc(-c3ccc(Br)cc3)cc(=O)c12,HS27,MTT,24 h,> 200 µM
Oc1ccc(Nc2nc(-c3ccc(Cl)cc3)cs2)cc1,FF2441,MTS,48 h,> 100 µM
COC(=O)CN=c1scc(-c2ccccc2)n1-c1ccc(Cl)cc1,Panc 04.03,MTT,72 h,52.1 µM
"Cl.Oc1cccc2c1[nH]c1c(C3=CC4(O)CC/C=C\CCCCN5CCC3C3(CC6/C=C\CCCCN6C43)C5)nccc12 (single isomer, unassigned; (+))",LLC-PK11,neutral red,48 h,1.85 mg/L
C/C=C(/C)C(=O)OC[C@H]1[C@@H](Cc2ccc(F)cc2)CO[C@@H]1c1ccc(F)cc1,rat VSMC,resazurin,48 h,4.7 µM
